Test [1] has as its system Rattus norvegicus. Kind of test: Effect (30 mg/kg, iv) on coronary reperfusion-induced arrhythmias was assessed in anesthetized rats.(Intervals of ventricular tachycardia (VT)+ventricular fibrillation (VF) within 600 s. It counts as functional, Cardiac ventricle.
The species named for test [2] is Rattus norvegicus. As to the kind of experiment: Inhibition of lipid peroxidation in rat liver microsomes. The format is functional. Further details: concentration or dose not given beside the values. The settings on record: dose or concentration not given here. A digest of the protocol:
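Wistar rat liver microsomes (2.0 mg protein) in 83.5 mM KCl, 37.2 mM Tris-HCl pH 7.4 with 1 mM ADP, 10 µM FeCl3, 0.02 mM NADPH; compound added in DMF, tested at 10^-5 M. 37 °C, 20 min. Malondialdehyde measured by thiobarbituric acid method, A532; % inhibition, mean ± SD, n = 3–6.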
In general terms: Liver microsomes are vesicles of endoplasmic reticulum, rich in cytochrome P450 enzymes.

The species named for test [3] is Cavia porcellus. As to the kind of experiment: Inhibitory activity on atrial contractility in isolated Guinea pig right atria at 0.3 mg/mL concentration. It counts as functional. The settings on record: Cardiac atrium. A digest of the protocol: (§1)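 Right atria from male Hartley guinea pigs (450–550 g), loaded at 0.5 g, in Tyrode's solution at 37 °C gassed with 95% O2/5% CO2. Equilibrated at least 30 min until rate stable within 5 beats/min; spontaneous rate and contractile force recorded on polygraph after compound addition.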

The species named for test [4] is Cavia porcellus. Kind of test: Inhibitory activity against atrial rate in isolated Guinea pig right atrea at 0.3 mg/mL concentration. The format is functional, Cardiac atrium. A digest of the protocol: as §1
The species named for test [5] is Cavia porcellus. As to the kind of experiment: Inhibitory activity on atrial rate in isolated Guinea pig right atria at 0.03 mg/mL concentration. It counts as functional. The settings on record: Cardiac atrium. The essentials: as §1
The species named for test [6] is Cavia porcellus. Kind of test: Inhibitory activity on atrial rate in isolated Guinea pig right atria at 0.1 mg/mL concentration. It counts as functional. The settings on record: Cardiac atrium. A digest of the protocol:
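Right atria from male Hartley guinea pigs (450–550 g), held under a 0.5 g load at 37 °C in Tyrode's solution gassed with 95% O2 + 5% CO2. After at least 30 min equilibration (rate stable within 5 beats/min), atrial rate and contractile force of spontaneously beating preparations were recorded on a polygraph with compound present.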

Test [7] is filed under the species Cavia porcellus. Kind of test: Inhibitory activity on atrial contractility in isolated Guinea pig right atria at 0.1 mg/mL concentration. The note with it: Cardiac atrium. The format is functional. The essentials:
as §1

For test [8], the species on record is Cavia porcellus. Kind of test: Inhibitory activity on atrial contractility in isolated Guinea pig right atria at 0.03 mg/mL concentration. It counts as functional. The note with it: Cardiac atrium. The essentials:
as §1

Test [9] relates to Rattus norvegicus. As to the kind of experiment: Effect (1 mg/kg, iv) on coronary reperfusion-induced arrhythmias was assessed in anesthetized rats.(Intervals of ventricular tachycardia (VT)+ventricular fibrillation (VF) within 600 s. The format is functional, Cardiac ventricle.
Test [10] is filed under the species Rattus norvegicus. As to the kind of experiment: Inhibitory effect on production of active oxygen species by rat peritoneal exudate macrophages. The format is functional. Further details: concentration or dose not given beside the values. The essentials:
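Peritoneal exudate macrophages harvested 3 days after ip liquid paraffin (male Wistar rats), >90% viable. Assay: 125 mM sodium phosphate pH 6.5, 0.08 mM EDTA, 1.2 U LDH, 0.32 mM NADH, (2–3) × 10^6 cells, compound in DMF, 1 × 10^-4 M. Started with NADH.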

The test system of test [11] is Rattus norvegicus. Kind of test: Effect (30 mg/kg, po) on coronary reperfusion-induced arrhythmias was assessed in anesthetized rats.(Intervals of ventricular tachycardia (VT)+ventricular fibrillation (VF) within 600 s. The format is functional, Cardiac ventricle. A digest of the protocol:
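Male Wistar rats (350–450 g) dosed orally 1 h before occlusion, then anesthetized with pentobarbital (60 mg/kg ip) and ventilated. LAD ligated 5 min, reperfused 10 min; VT plus VF durations summed within 600 s. Mean ± SE, n = 5–10; line 2 value is the minimum effective dose.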

Test [12] concerns Rattus norvegicus. Kind of test: Effect (10 mg/kg, iv) on coronary reperfusion-induced arrhythmias was assessed in anesthetized rats.(Intervals of ventricular tachycardia (VT)+ventricular fibrillation (VF) within 600 s. It counts as functional, Cardiac ventricle.

Consider eight compounds from ChEMBL document CHEMBL1125458, “3-O-alkylascorbic acids as free radical quenchers. 3. Protective effect on coronary occlusion-reperfusion induced arrhythmias in anesthetized rats” (1992).

As to `O=C1OC(C(O)CO)C(OCC(=O)c2ccccc2)=C1O` (configuration not stated), the Arrhythmias times in [1] was determined as 429. Besides, in [2], the inhibition – broadly, the percentage by which the read-out fell short of the control – was found to be 1%.

The compound `CCCCc1ccc(C(=O)COC2=C(O)C(=O)OC2C(O)CO)cc1` (configuration not stated) yielded an inhibition at 300 µg/mL in test [3] of 67.1%. Moreover, the Inhibition – broadly, the relative decrease from the control value, in per cent – in [4] stood at 25.6%. In addition, the inhibition at 30 µg/mL in test [5] worked out at 8.8%; in [8] it was 36.2%. The inhibition at 100 µg/mL in [6] was determined as 17%; in test [7], 52.8%. The Arrhythmias times in test [1] is on record as 325. The compound also registered an inhibition in [2] of 82%.

With `CCCCCCCCCCC(=O)COC1=C(O)C(=O)OC1C(O)CO` (configuration not stated), in [9], the Arrhythmias times came out at 205. The same compound returned an Inhibition in test [10] of 11.1%. In [2], this compound displayed an inhibition of 88%.

For `CCCCCCCCCCCCCCC(=O)COC1=C(O)C(=O)OC1C(O)CO` (configuration not stated), the Arrhythmias times in test [1] turned out to be 445. Further, the Inhibition in [10] amounted to 36.8%. In test [2], this compound came in with an inhibition of 65%.

Consider `CCCCCCCCCCOC1=C(O)C(=O)OC1C(O)CO` (configuration not stated), for which the Arrhythmias times in test [9] stood at 291; in test [11], 283.6. In [10], this compound came in with an Inhibition of 15.9%. The inhibition in [2] stood at 93%.

On to `CCCCCCCCC(=O)COC1=C(O)C(=O)OC1C(O)CO` (configuration not stated), for which the Arrhythmias times in test [12] came out at 433. The same compound had an Inhibition in test [10] of 4.9%. Further, the inhibition in [2] was 64%.

For `CCCCCCCCCCCCCCCC(=O)OCC(O)C1OC(=O)C(O)=C1OCC(C)=O` (configuration not stated), the Arrhythmias times in test [12] was 353. The inhibition in test [2] worked out at 53%.

In the case of `CCCCCCCCCCCC1OCC(C2OC(=O)C(O)=C2OCC(C)=O)O1` (configuration not stated), the Arrhythmias times in test [12] turned out to be 478. This compound also yielded an inhibition in test [2] of 44%.
